Data reported in ChEMBL document CHEMBL1158956, “Biologically active metabolites from Xenorhabdus spp., Part 2. Benzopyran-1-one derivatives with gastroprotective activity” (1991).
≈ marks a conversion by molar mass, not a printed value. Calls of active or inactive are those of the source. The calls are words filed in the database; no cut-off is given here.

Columns and labels:
Rattus norvegicus [1] = test: Antiulcerogenic activity in stress-induced Wistar rat assessed as protection from ulcer at 25 mg/kg, po; type: functional
Micrococcus luteus = test: Antimicrobial activity against Sarcina lutea ATCC 8740; type: functional
How it was run: (§1)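 MIC by blood agar screen: DST agar with 10% defibrinated horse blood; inocula were undiluted overnight broth cultures; plates incubated aerobically overnight at 37°.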

Salmonella typhimurium = test: Antimicrobial activity against Salmonella Typhimurium CT10; type: functional, Salmonella enterica subsp. enterica serovar Typhimurium; details: Salmonella enterica; how it was run: as §1
Staphylococcus aureus [2] = test: Antimicrobial activity against Staphylococcus aureus V573; type: functional; how it was run: as §1
Rattus norvegicus [3] = test: Antiulcerogenic activity in stress-induced Wistar rat assessed as protection from ulcer at 10 mg/kg, po; type: functional
Streptococcus sanguinis = test: Antimicrobial activity against Streptococcus sanguis ATCC 10556; type: functional; how it was run: as §1
Citrobacter freundii = test: Antimicrobial activity against Citrobacter freundii ES; type: functional; how it was run: as §1
Escherichia coli [4] = test: Antimicrobial activity against Escherichia coli 10418; type: functional; how it was run: as §1
Cryptococcus neoformans = test: Antimicrobial activity against Cryptococcus neoformans; type: functional
How it was run: (§2)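 Microtiter MIC with twofold dilutions in defined (Yeast Nitrogen Base + 1% glucose) and complex (Sabouraud's glucose) broth; compound from DMSO stock, final DMSO <1%; inocula 10^3 and 10^5 cells/ml; incubated 2 days at 37°.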

Streptococcus pyogenes = test: Antimicrobial activity against Streptococcus pyogenes CN10; type: functional; how it was run: as §1
Staphylococcus aureus [5] = test: Antimicrobial activity against Staphylococcus aureus Oxford NCTC 6571; type: functional; how it was run: as §1
Escherichia coli [6] = test: Antimicrobial activity against Escherichia coli ESS; type: functional; how it was run: as §1
Proteus mirabilis = test: Antimicrobial activity against Proteus mirabilis C977; type: functional; how it was run: as §1
Corynebacterium xerosis = test: Antimicrobial activity against Corynebacterium xerosis NCTC 9755; type: functional; how it was run: as §1
Enterobacter cloacae = test: Antimicrobial activity against Enterobacter cloacae N1; type: functional; how it was run: as §1
Priestia megaterium = test: Antimicrobial activity against Bacillus megaterium NCIB 9376; type: functional; how it was run: as §1
Escherichia coli [7] = test: Antimicrobial activity against Escherichia coli DCO; type: functional; how it was run: as §1
Klebsiella aerogenes = test: Antimicrobial activity against Klebsiella aerogenes A; type: functional; how it was run: as §1
Pseudomonas aeruginosa = test: Antimicrobial activity against Pseudomonas aeruginosa 1771P; type: functional; how it was run: as §1
Acinetobacter lwoffii = test: Antimicrobial activity against Acinetobacter lwoffii BRL 2400; type: functional; how it was run: as §1
Aspergillus niger = test: Antimicrobial activity against Aspergillus niger at […] after 2 days by tube dilution method; type: functional, organism-based
How it was run: (§3)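 Tube dilution MIC in defined medium (Yeast Nitrogen Base + 1% glucose) and complex medium (Sabouraud's glucose broth); compound dissolved in DMSO, final DMSO <1%; tenfold dilutions 100 to 0.1 μg/ml; inoculum 10^4 spores/ml; 2 days at 37°.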

Candida parapsilosis = test: Antimicrobial activity against Candida parapsilosis at 128 ug/ml after 2 days by twofold dilution method; type: functional, organism-based; how it was run: as §2
Rattus norvegicus [8] = test: Antiulcerogenic activity in stress-induced Wistar rat assessed as protection from ulcer at 5 mg/kg, po; type: functional
Candida albicans = test: Antimicrobial activity against Candida albicans at 128 ug/ml after 2 days by twofold dilution method; type: functional, organism-based; how it was run: as §2
[9] = system: Trichophyton mentagrophytes; test: Antimicrobial activity against Trichophyton mentagrophytes at 128 ug/ml after 11 days by twofold dilution method; type: functional, organism-based
Trichophyton rubrum = test: Antimicrobial activity against Trichophyton rubrum at 128 ug/ml after 11 days by twofold dilution method; type: functional, organism-based
Aspergillus fumigatus = test: Antimicrobial activity against Aspergillus fumigatus at […] after 2 days by tube dilution method; type: functional, organism-based; how it was run: as §3

Row | SMILES | Activity (Rattus norvegicus [1]) | MIC (Micrococcus luteus) | MIC (Salmonella typhimurium) | MIC (Staphylococcus aureus [2]) | Activity (Rattus norvegicus [3]) | MIC (Streptococcus sanguinis) | MIC (Citrobacter freundii) | MIC (Escherichia coli [4]) | MIC (Streptococcus pyogenes) | MIC (Staphylococcus aureus [5]) | MIC (Escherichia coli [6]) | MIC (Proteus mirabilis) | MIC (Corynebacterium xerosis) | MIC (Enterobacter cloacae) | MIC (Priestia megaterium) | MIC (Escherichia coli [7]) | MIC (Klebsiella aerogenes) | MIC (Pseudomonas aeruginosa) | MIC (Acinetobacter lwoffii) | also measured
1 | CC(C)CC(NC(=O)C(O)C(O)C(N)CCCNC(=N)N)C1Cc2cccc(O)c2C(=O)O1 (stereo unspecified) [XENOCOUMACIN 1] | 74% | 1 mg/L (≈ 2.15 µM) | > 100 mg/L | 25 mg/L (≈ 53.7 µM) | 8% | 10 mg/L (≈ 21.5 µM) | > 100 mg/L | 2.5 mg/L (≈ 5.37 µM) | 1 mg/L (≈ 2.15 µM) | 10 mg/L (≈ 21.5 µM) | 0.5 mg/L (≈ 1.07 µM) | > 100 mg/L | 1 mg/L (≈ 2.15 µM) | > 100 mg/L | 2.5 mg/L (≈ 5.37 µM) | 10 mg/L (≈ 21.5 µM) | > 100 mg/L | > 100 mg/L | 2.5 mg/L (≈ 5.37 µM) | MIC (Cryptococcus neoformans): 0.125 mg/L (≈ 0.268 µM)
2 | CC(C)CC(NC(=O)C(O)C(O)C1CCCN1)C1Cc2cccc(O)c2C(=O)O1 (stereo unspecified) [XENOCOUMACIN 2] | 70% | 5 mg/L (≈ 12.3 µM) | > 100 mg/L | > 100 mg/L | 61% | 10 mg/L (≈ 24.6 µM) | > 100 mg/L | 50 mg/L (≈ 123 µM) | 5 mg/L (≈ 12.3 µM) | 5 mg/L (≈ 12.3 µM) | 2.5 mg/L (≈ 6.15 µM) | > 100 mg/L | 5 mg/L (≈ 12.3 µM) | > 100 mg/L | 5 mg/L (≈ 12.3 µM) | > 100 mg/L | > 100 mg/L | > 100 mg/L | 5 mg/L (≈ 12.3 µM) | Activity (Aspergillus niger): inactive; Activity (Candida parapsilosis): inactive; Activity (Rattus norvegicus [8]): 26%; Activity (Candida albicans): inactive; Activity [9]: inactive; Activity (Trichophyton rubrum): inactive; Activity (Aspergillus fumigatus): inactive
